Screens deposited in PubChem BioAssay by several laboratories.
In the library only some 1.8% were active in any assay of this set; here they are far more common.
B2AR ag: beta2AR agonists driving receptor internalization, primary screen, cell-based, FAP fluorogen, flow cytometry. Am2.2-beta2AR cells. Beta-2 adrenergic receptor (Homo sapiens), P07550. response, % (test concentration not listed). hit rate 0.43% among 340,000;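 active means response above a set limit, near 3 SD of response in nonfluorescent compounds, cut at about 42% in these data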
CXCR6 block: CXCR6 receptor inhibitors, primary screen, cell-based, beta-arrestin, luminescence, CHO-K1 PathHunter, 1536-well; hit rate 0.36% among 360,000; inhibition, % at 20 µM; C-X-C chemokine receptor type 6 (Homo sapiens), O00574; in the data active means inhibition above about 34%, passing the limit was not always enough;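 further: antagonist mode with CXCL16 agonist at 10 nM final; 0% = 10 nM CXCL16 with DMSO and 100% = unstimulated wells without agonist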
Target sequence (O00574 whole entry, looked up): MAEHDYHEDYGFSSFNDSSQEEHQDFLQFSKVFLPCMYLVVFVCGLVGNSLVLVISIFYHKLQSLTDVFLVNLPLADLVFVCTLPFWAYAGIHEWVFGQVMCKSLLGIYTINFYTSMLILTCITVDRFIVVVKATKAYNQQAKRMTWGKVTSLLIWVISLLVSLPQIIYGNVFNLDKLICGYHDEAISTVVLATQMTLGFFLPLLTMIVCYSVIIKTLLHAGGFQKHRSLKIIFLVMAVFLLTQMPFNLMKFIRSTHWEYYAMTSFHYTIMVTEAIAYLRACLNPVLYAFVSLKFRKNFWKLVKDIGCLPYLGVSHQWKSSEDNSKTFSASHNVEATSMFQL
EBI2 block: EBI2 receptor antagonists, beta-arrestin recruitment, primary screen, cell-based, luminescence, 7a,25-OHC stimulation, uHTS; G-protein coupled receptor 183 (Homo sapiens), P32249; inhibition, % at 5 µM; AID 651636, 2012; 7a,25-OHC stimulated; hit rate 0.81% among 360,000; in the data active means inhibition above about 38%;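 further: enzyme fragment complementation signal reports receptor beta-arrestin coupling in cells; 0% = agonist plus DMSO wells and 100% = wells without agonist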
APJ antag: antagonists of human apelin receptor APJ, primary screen, CHO-K1 cells, beta-arrestin complementation, luminescence. P35414. hit rate 0.32% among 330,000. inhibition, % at 20 µM;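 active means inhibition above about 40% at 20 µM, limit read from the data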;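 further: cells challenged with 10 nM apelin-13 agonist together with compound; plate controls were apelin-13 plus DMSO wells for no effect and DMSO wells lacking apelin-13 for full effect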
CCR6 antagonist: CCR6 receptor antagonists, primary screen, cell-based, CHO-K1, luminescence, beta-arrestin, uHTS | hit rate 0.49% among 340,000 | inhibition, % at 20 µM | C-C chemokine receptor type 6 (Homo sapiens), P51684 | CHO-K1 CCR6 PathHunter beta-arrestin, CCL20-stimulated;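 active means compounds whose inhibition of the agonist-driven luminescence signal at 20 µM reaches about 50%, limit read from the data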;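 further: cells stimulated with CCL20 at 14 nM final; plate controls were DMSO with CCL20 for no effect and DMSO without agonist for full effect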
APJ ag: agonists of human apelin receptor APJ, primary screen, CHO-K1 cells, PathHunter beta-arrestin, luminescence; 0% DMSO wells, 100% apelin; hit rate 0.11% among 330,000; P35414; activation, % at 20 µM;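 active means activation more than six SD over the plate average, tested at 20 µM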;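 further: 0% = DMSO alone and 100% = apelin-13 at 10 nM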
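Material: engineered CHO-K1 APJ arrestin reporter cells; amount: 1000 CHO-K1 reporter cells seeded per well; incubation: compound stimulation 90 min at 25 °C, detection 60 min; signal: luminescent beta-gal fragment complementation, chemiluminescent substrate; read-out basis: APJ agonist activity; controls: DMSO-only wells as negative, 10 nM Apelin-13 as positive control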
APJ antag confirm: APJ antagonists blocking beta-arrestin recruitment, confirmation, cell-based, luminescence, single concentration, uHTS hits; shares compounds with APJ antag; hit rate 66% among 950; inhibition, % at 20 µM; antagonist mode; in the data active means inhibition above about 50%
An asterisk follows results filed as active; i = inactive; nt = no result shown.

SMILES	B2AR ag	CXCR6 block	EBI2 block	APJ antag	CCR6 antagonist	APJ ag	APJ antag confirm
O=S(=O)(c1cccc(Cl)c1Cl)N1CCCCC1	1	7	-1	40*	3	2	22
O=[N+]([O-])c1cccc(Cl)c1NCCNc1ncc(C(F)(F)F)cc1Cl	-7	5	2	43*	16	-2	31
Cc1ccc(C(=O)COC(=O)CCN2C(=O)C3C4CCC(C4)C3C2=O)cc1[N+](=O)[O-] (centres undefined)	4	16	19	50*	25	-23	44
COc1ccc(CCNC(=O)c2n[nH]c(=O)c3ccccc23)cc1	1	-4	1	41*	11	-2	39
Cc1ccc(C(C#N)c2ccc3c(C(F)(F)F)cc(C(F)(F)F)nc3n2)cc1 (centres undefined)	14	35	-9	49*	54*	-6	80*
CN(CCc1ccccc1)C(c1ccnc2ccccc12)c1nnnn1-c1ccc2c(c1)OCCO2 (centres undefined)	nt	11	33	nt	nt	nt	nt
COc1cccc(OCC(O)CN2CCN(C)CC2)c1 (centres undefined)	-16	-23	-9	8	-9	-1	nt
O=C(C1=C(Nc2ccccc2)c2ccccc2S(=O)(=O)N1)c1ccccc1	5	33	10	45*	70*	-6	72*
COc1ccc(/C=C2\N=C(SC)SC2=O)cc1OC	4	3	-4	7	24	-6	nt
COc1ccccc1C(=O)C1CCCN(C(=O)c2ccco2)C1 (centres undefined)	-2	-1	1	2	-9	-2	nt
Oc1ccc(Cl)cc1Nc1nc(NCC2CCCO2)c2ccccc2n1 (centres undefined)	27	-13	-49	-4	-4	9	nt
Brc1ccc(N=Nc2ccc3ccccc3n2)cc1	19	16	43	49*	31	-13	54*
CN(C)CCNC(=O)c1ccc2c(c1)N(Cc1ccc(F)cc1)CCS2	2	4	1	52*	13	-5	13
COc1ccc2c(c1)C(=O)[C@@H](O)[C@H](c1ccc(OC)c(Br)c1)O2	0	26	9	40*	59*	-20	80*
c1ccc(CCNc2ccc3ncc(-c4cccc5ccccc45)n3n2)nc1	nt	-1	15	nt	nt	nt	nt
COc1cc(OC)cc(C(=O)NCC(=O)N2CC=C(c3ccccc3)CC2)c1	6	-10	10	0	22	2	nt
COc1cc(C(=O)N2CCN(c3cccc(C)c3C)CC2)cc(OC)c1OC	16	4	-1	50*	-2	-4	5
C=C(C)C1CC=C(C)/C(=N\NC(=O)CCc2ccccc2)C1 (centres undefined)	-1	-8	-6	-6	-3	-4	nt
COc1cc(/C=C2\SC(=S)N(C(C(=O)O)c3ccccc3)C2=O)ccc1O (centres undefined)	-3	42*	0	50*	47	-10	91*
CCOC(=O)c1oc2nc3c(cc2c1N)COC(C)(C)C3	4	-2	-3	18	-5	-4	nt
O=C(NCc1ccccc1)c1cc(C2CCCCN2S(=O)(=O)c2ccccc2)on1 (centres undefined)	nt	0	3	nt	nt	nt	nt
OC1CCN(c2cc(-c3ccccc3)nc3cc(-c4ccc(F)cc4)nn23)CC1	-5	7	36	-15	5	3	nt
COc1ccc([C@H]2CC(=O)C=C(c3cccc(NC(C)=O)c3)C2)cc1	-9	8	0	-18	7	-2	nt
O=C1OC(c2ccc(F)cc2)=C/C1=C\c1ccc(O)cc1	6	35	14	43*	52*	-6	74*
Cc1ccc2oc(/N=C(\N)NC(=O)C(C)(C)C)nc2c1	0	71*	16	54*	70*	-12	15
SMILES	B2AR ag	CXCR6 block	EBI2 block	APJ antag	CCR6 antagonist	APJ ag	APJ antag confirm
O=C(Nc1ccc(S(=O)(=O)N2CCCC2)cc1)C1CCCCC1	-8	-9	-7	-17	7	0	nt
S=C1NC(c2ccccc2)=CC(c2ccccc2)N1 (centres undefined)	-7	-2	-2	-25	10	-3	nt
CC(C)c1ccc(NC(=O)CN2C(=O)COc3ccc(S(=O)(=O)N4CCOCC4)cc32)cc1	-6	8	-10	45*	-1	-4	-13
O=C(CNc1cccc(Cl)c1)c1ccc(Cl)cc1	0	41*	25	73*	47	-16	91*
O=C(NCCc1ccc(Cl)cc1)c1ccc(S(=O)(=O)N2CCCC2)cc1	1	-8	3	16	11	-3	nt
CCCN(C)C[C@H]1OCc2cnnn2CCCC(=O)N([C@H](C)CO)C[C@@H]1C	nt	2	-8	nt	nt	nt	nt
CN(C)c1ccc(N=Nc2ccc(S(=O)(=O)O)cc2)c2ccccc12	3	42*	12	41*	62*	-8	92*
COc1cccc(CNCCO)c1OCc1ccccc1Cl	-4	-3	-2	-4	10	-2	nt
FC(F)(F)Oc1ccc(NC(=S)Nc2ccc(OC(F)(F)F)cc2)cc1	15	-1	11	16	7	3	nt
Cc1ccc2c(c1)C(=O)C(=O)N2c1ccc(Cl)cc1	2	15	6	45*	30	-9	86*
CCOC(=O)C1=NNC(C(=O)c2ccc(Cl)cc2)C1c1ccccc1 (centres undefined)	5	9	15	49*	41	-11	75*
CN(C)CCCN(C(=O)c1ccc(S(=O)(=O)N2CCc3ccccc32)cc1)c1nc2ccc(F)cc2s1	17	0	-1	-4	19	2	nt
CCN(CC)c1ccc2nc3ccc(N)cc3[n+](-c3ccccc3)c2c1	16	40	11	45*	59*	-10	96*
